{
  "source": "ChEMBL document CHEMBL5042491",
  "about": "“Identification of Small Molecule Inhibitors of RNase L by Fragment-Based Drug Discovery” (J Med Chem, 2022)",
  "key": {"Sus scrofa [1]": {"organism": "Sus scrofa", "test": "Inhibition of recombinant full length P-RNAase L (1 to 743 residues) expressed in Escherichia coli BL21 (DE3) using 5'-FAM-UAA-UCA-AAU-UCU-UAU-UUG-CCC-CAU-UUU-UUU-GGU-UUA-BHQ-1-3' as substrate incubated for 60 min by FRET assay", "outline": "(§1)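 FRET cleavage assay. Recombinant RNase L (10 nM human or 2.5 nM porcine, final) was preincubated 10 min on ice with graded compound in 25 mM Tris pH 7.4, 100 mM KCl, 10 mM MgCl2, 2.5 mM DTT and 0.5 nM 2-5A. FAM/BHQ1 RNA probe was added and the mix held 1 h at room temperature. Read at ex 480/em 535 nm; triplicates; IC50 from dose-response.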"}, "[2]": {"target": "T1, 2-5A-dependent ribonuclease (Homo sapiens) (UniProt Q05823)", "T1 sequence (whole entry)": "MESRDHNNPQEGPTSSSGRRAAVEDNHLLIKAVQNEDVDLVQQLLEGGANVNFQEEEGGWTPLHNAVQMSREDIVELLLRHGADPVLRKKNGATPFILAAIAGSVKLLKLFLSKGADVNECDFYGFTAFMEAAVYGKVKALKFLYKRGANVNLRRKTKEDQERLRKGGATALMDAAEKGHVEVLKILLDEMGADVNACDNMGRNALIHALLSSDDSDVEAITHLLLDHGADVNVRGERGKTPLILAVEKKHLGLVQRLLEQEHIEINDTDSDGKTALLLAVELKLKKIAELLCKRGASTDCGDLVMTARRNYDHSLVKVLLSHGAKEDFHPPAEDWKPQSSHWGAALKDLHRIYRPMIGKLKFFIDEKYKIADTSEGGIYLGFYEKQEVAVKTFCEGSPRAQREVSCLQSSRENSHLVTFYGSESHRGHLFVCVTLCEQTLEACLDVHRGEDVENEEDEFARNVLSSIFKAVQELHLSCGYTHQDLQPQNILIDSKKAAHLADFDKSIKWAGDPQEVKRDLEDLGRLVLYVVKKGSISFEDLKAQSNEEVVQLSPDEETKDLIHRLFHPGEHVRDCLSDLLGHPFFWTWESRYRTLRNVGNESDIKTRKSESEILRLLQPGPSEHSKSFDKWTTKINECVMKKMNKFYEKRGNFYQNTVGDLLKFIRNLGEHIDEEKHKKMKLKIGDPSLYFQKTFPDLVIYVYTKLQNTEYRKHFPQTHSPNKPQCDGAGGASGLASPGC", "test": "Inhibition of recombinant full length H-RNAase L (1 to 741 residues) expressed in Escherichia coli BL21 (DE3) using 5'-FAM-UAA-UCA-AAU-UCU-UAU-UUG-CCC-CAU-UUU-UUU-GGU-UUA-BHQ-1-3' as substrate incubated for 60 min by FRET assay", "outline": "as §1"}, "[3]": {"target": "T2, 2-5A-dependent ribonuclease (Homo sapiens, UniProt Q05823)", "T2 sequence (Q05823 whole entry)": "T1 sequence (whole entry)", "test": "Inhibition of recombinant full length H-RNAase L (1 to 741 residues) expressed in Escherichia coli BL21 (DE3) assessed as inhibition rate in presence of 2-5A and ATP/MgCl2 by STD-NMR spectroscopy"}, "Sus scrofa [4]": {"organism": "Sus scrofa", "test": "(§2) Inhibition of recombinant full length P-RNAase L (1 to 743 residues)expressed in Escherichia coli BL21 (DE3) assessed as inhibition rate in presence of 2-5A AND ATP/MgCl2 by STD-NMR spectroscopy", "details": "time 60.0 min"}, "[5]": {"test": "Inhibition of wild type P-RNAase L expressed in Escherichia coli BL21 (DE3) assessed as inhibition rate", "parameters": "species or system Sus scrofa"}, "[6]": {"target": "T2, 2-5A-dependent ribonuclease", "test": "Inhibition of full length H-RNAase L expressed in Escherichia coli BL21 (DE3) assessed as inhibition rate incubated for 15 min in presence of 1 nM 2-5A for 15 mins by Coomassie staining based SDS-PAGE analysis"}, "[7]": {"test": "Inhibition of full length P-RNAase L expressed in Escherichia coli BL21 (DE3) assessed as inhibition rate incubated for 15 min in presence of 20 nM 2-5A for 15 mins by Coomassie staining based SDS-PAGE analysis", "parameters": "species or system Sus scrofa"}, "[8]": {"test": "Inhibition of full length P-RNAase L expressed in Escherichia coli BL21 (DE3) assessed as inhibition rate incubated for 15 min in presence of 1 nM 2-5A for 15 mins by Coomassie staining based SDS-PAGE analysis", "parameters": "species or system Sus scrofa"}, "[9]": {"test": "Inhibition of full length P-RNAase L expressed in Escherichia coli BL21 (DE3) assessed as inhibition rate incubated for 15 min in presence of 5 nM 2-5A for 15 mins by Coomassie staining based SDS-PAGE analysis", "parameters": "species or system Sus scrofa"}, "[10]": {"target": "T1, 2-5A-dependent ribonuclease (Homo sapiens)", "test": "Inhibition of RNAase L in human A549 cells assessed as rRNA cleavage pretreated at 30 uM for 4 hrs followed by treated with 20 uM 2-5A by […] analysis", "type": "cell-based", "outline": "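A549 cells were grown 16 h in RPMI with 10% FBS, then given inhibitor at 3, 10, 30 or 100 μM in fresh medium for 4 h. Trimeric 2-5A (20 μM) was then transfected with lipofectamine 2000 with inhibitor still present, for 2 h more. rRNA cleavage was read from total RNA on Bioanalyzer chips. NP40 lysates were western-blotted for RNase L and beta-actin.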"}, "[11]": {"test": "Inhibition of P-RNAase L R353E mutant expressed in Escherichia coli BL21 (DE3) assessed as inhibition rate", "parameters": "species or system Sus scrofa"}, "[12]": {"target": "T2, 2-5A-dependent ribonuclease", "test": "Inhibition of full length H-RNAase L expressed in Escherichia coli BL21 (DE3) assessed as inhibition rate incubated for 15 min in presence of 5 nM 2-5A for 15 mins by Coomassie staining based SDS-PAGE analysis"}, "[13]": {"test": "Inhibition of P-RNAase L K164E mutant expressed in Escherichia coli BL21 (DE3) assessed as inhibition rate", "parameters": "species or system Sus scrofa"}, "Sus scrofa [14]": {"organism": "Sus scrofa", "test": "Suppression of 2-5A-induced full length P-RNase L oligomerization in presence of upto 2 uM 2-5A at 40 uM by SDS-PAGE analysis", "outline": "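Full-length porcine RNase L (0.8 μM) with 5 mM MgCl2 was held 15 min on ice with or without inhibitor, then 15 min on ice with 2-5A. It was cross-linked with dimethyl suberimidate in triethanolamine (pH 8.5) for 1 h at room temperature. Samples were boiled in SDS loading buffer, run on 4-12% SDS-PAGE and stained with Coomassie.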"}, "[15]": {"target": "T2, 2-5A-dependent ribonuclease", "test": "Inhibition of full length H-RNAase L expressed in Escherichia coli BL21 (DE3) assessed as inhibition rate incubated for 15 min in presence of 20 nM 2-5A for 15 mins by Coomassie staining based SDS-PAGE analysis"}, "[16]": {"test": "as §2", "parameters": "species or system Sus scrofa"}},
  "note": "pIC50: −log10 of the molar value. Calls of active or inactive are those of the source. The rule behind the calls is not given here.",
  "data": [
    {"compound": "C[S+]([O-])c1sc(Cl)c2c1C(=O)CCC2", "note": "(stereo not drawn)", "values": [
      {"measurement": "inhibition", "setting": "Sus scrofa [1]", "result": "Active"},
      {"measurement": "inhibition", "setting": "[2]", "result": "Active"}
    ]},
    {"compound": "Cc1cc(C(=O)O)cc(Cl)n1", "values": [
      {"measurement": "inhibition", "setting": "Sus scrofa [1]", "result": "Active"},
      {"measurement": "inhibition", "setting": "[2]", "result": "Active"}
    ]},
    {"compound": "O=C(O)c1ccc(Cl)nc1Cl", "values": [
      {"measurement": "inhibition", "setting": "Sus scrofa [1]", "result": "Active"},
      {"measurement": "inhibition", "setting": "[2]", "result": "Active"}
    ]},
    {"compound": "Oc1ccc(Sc2ccc(O)cc2)cc1", "values": [
      {"measurement": "inhibition", "setting": "Sus scrofa [1]", "result": "Active"},
      {"measurement": "inhibition", "setting": "[2]", "result": "Active"}
    ]},
    {"compound": "CCCCOC(=O)c1ccc(O)cc1", "note": "[BUTYLPARABEN]", "values": [
      {"measurement": "pIC50", "setting": "[3]", "result": 2.62},
      {"measurement": "inhibition", "setting": "Sus scrofa [4]", "result": "inactive"},
      {"measurement": "inhibition", "setting": "[2]", "result": "Active"}
    ]},
    {"compound": "O=c1c(O[C@@H]2O[C@H](CO)[C@H](O)[C@H](O)[C@H]2O)c(-c2ccc(O)c(O)c2)oc2cc(O)cc(O)c12", "note": "[HYPEROSIDE]", "values": [
      {"measurement": "pIC50", "setting": "[5]", "result": 6.05},
      {"measurement": "pIC50", "setting": "[6]", "result": 5.87},
      {"measurement": "pIC50", "setting": "[7]", "result": 5.85},
      {"measurement": "pIC50", "setting": "[8]", "result": 5.83},
      {"measurement": "pIC50", "setting": "[9]", "result": 5.85},
      {"measurement": "Activity", "setting": "[10]", "result": "inactive"},
      {"measurement": "pIC50", "setting": "[3]", "result": 5.79},
      {"measurement": "pIC50", "setting": "[11]", "result": 6.19},
      {"measurement": "pIC50", "setting": "[12]", "result": 5.88},
      {"measurement": "pIC50", "setting": "[13]", "result": 5.99},
      {"measurement": "inhibition", "setting": "Sus scrofa [14]", "result": "inactive"},
      {"measurement": "pIC50", "setting": "[15]", "result": 5.85}
    ]},
    {"compound": "O=c1c(O)c(-c2cc(O)c(O)c(O)c2)oc2cc(O)cc(O)c12", "note": "[MYRICETIN]", "values": [
      {"measurement": "pIC50", "setting": "[3]", "result": 3.58},
      {"measurement": "pIC50", "setting": "[16]", "result": 3.76}
    ]},
    {"compound": "O=c1cc(-c2ccc(O)cc2)oc2c([C@@H]3O[C@H](CO)[C@@H](O)[C@H](O)[C@H]3O)c(O)cc(O)c12", "note": "[VITEXIN]", "values": [
      {"measurement": "Activity", "setting": "[10]", "result": "inactive"},
      {"measurement": "pIC50", "setting": "[3]", "result": 3.72},
      {"measurement": "pIC50", "setting": "[16]", "result": 3.96}
    ]}
  ]
}
